Measured values of several laboratories.
pIC50: −log10 of the molar value.
Cell line: PC-9
Read-out: cell growth or viability
Time: 72 h

SMILES | method | concentration | quantity | result
COc1ccc(C(=O)Nc2nc3cc(-c4ccc5ncn(Cc6ccccc6)c(=O)c5c4)ccc3s2)cc1 | MTT |  | pIC50 | < 4.70
COc1ccc(NC(=O)NCc2cn(Cc3ccccc3C)nn2)cc1 | CCK-8 | 20 µM | viability | 94.4%
O=C(Nc1cccc(-c2cn(Cc3ccc(Br)cc3)nn2)c1)Nc1ccccc1Br | CCK-8 | 50 µM | viability | 92.6%
CCCCn1cnc2ccc(-c3ccc4sc(NC(=O)Nc5ccc(F)cc5)nc4c3)cc2c1=O | MTT |  | pIC50 | 5.21
COc1ccc(NC(=O)NCc2cn(Cc3ccc(Br)cc3)nn2)cc1 | CCK-8 | 20 µM | viability | 100%
O=C(NCc1cn(Cc2ccc(Br)cc2)nn1)Nc1ccccc1Br | CCK-8 | 20 µM | viability | 99.2%
O=C(Nc1ccc(F)cc1)Nc1nc2cc(-c3ccc4ncn(CC5CC5)c(=O)c4c3)ccc2s1 | MTT |  | pIC50 | < 4.70
O=C(Nc1ccc(Cl)cc1)Nc1ccc(-c2cn(Cc3ccc(Cl)cc3)nn2)cc1 | CCK-8 | 50 µM | viability | 81.3%
O=C(Nc1ccc(F)cc1)Nc1nc2cc(-c3ccc4ncn(CC(=O)N5CCOCC5)c(=O)c4c3)ccc2s1 | MTT |  | pIC50 | < 4.70
COc1ccc(NC(=O)Nc2cccc(-c3cn(Cc4ccc(Cl)cc4)nn3)c2)cc1 | CCK-8 | 50 µM | viability | 89.5%
O=C(NCc1cn(Cc2ccc(Cl)cc2)nn1)Nc1ccccc1Br | CCK-8 | 50 µM | viability | 127%
COc1ccc(N(Cc2csc(-c3ccc(Br)cc3)n2)C(=O)CCCCCC(=O)NO)cc1 | MTT |  | pIC50 | 5.73
COc1ccc(NC(=O)Nc2ccc(-c3cn(Cc4ccc(Br)cc4)nn3)cc2)cc1 | CCK-8 | 20 µM | viability | 93%
COc1ccc(N(Cc2csc(-c3ccccc3)n2)C(=O)CCCCCC(=O)NO)cc1 | MTT |  | pIC50 | 6.28
O=C(Nc1ccc(Cl)cc1)Nc1ccc(-c2cn(Cc3ccc(Br)cc3)nn2)cc1 | CCK-8 | 20 µM | viability | 71.5%
COc1ccc(NC(=O)Nc2nc3cc(-c4ccc5ncn(Cc6ccccc6)c(=O)c5c4)ccc3s2)cc1 | MTT |  | pIC50 | < 4.70
COc1ccc(NC(=O)Nc2ccc(-c3cn(Cc4ccc(C)cc4)nn3)cc2)cc1 | CCK-8 | 50 µM | viability | 96%
CC(C)CCn1cnc2ccc(-c3ccc4sc(NC(=O)Nc5ccc(F)cc5)nc4c3)cc2c1=O | MTT |  | pIC50 | 5.04
COc1ccc(NC(=O)NCc2cn(Cc3ccc(Cl)cc3)nn2)cc1 | CCK-8 | 20 µM | viability | 96.2%
O=C(Nc1ccc(-c2cn(Cc3ccc(Cl)cc3)nn2)cc1)Nc1ccccc1Br | CCK-8 | 50 µM | viability | 103%
